# Reference: ChEMBL document CHEMBL4715736, “Identification of anticancer agents based on the thieno[2,3-b]pyridine and 1H-pyrazole molecular scaffolds” (2016)
# System: MCF7
# Assay: Growth inhibition of human MCF7 cells assessed as cell growth at 0.01 uM incubated for 48 hrs by sulforhodamine B assay relative to control
# Assay type: functional
# Conditions: read-out: Activity
row,SMILES,growth at 0.01 µM [%]
1,CCc1cccc(C)c1NC(=O)c1sc2nc3c(cc2c1N)C(=O)CCC3,83

# System: SK-MEL-28
# Assay: Growth inhibition of human SK-MEL-28 cells assessed as cell growth at 1 uM incubated for 48 hrs by sulforhodamine B assay relative to control
# Assay type: functional
# Conditions: read-out: Activity
row,SMILES,growth at 1 µM [%]
1,CCc1cccc(C)c1NC(=O)c1sc2nc3c(cc2c1N)C(=O)CCC3,48

# System: RXF 393
# Assay: Growth inhibition of human RXF 393 cells assessed as cell growth at 100 uM incubated for 48 hrs by sulforhodamine B assay relative to control
# Assay type: functional
# Conditions: read-out: Activity
row,SMILES,growth at 100 µM [%]
1,CCc1cccc(C)c1NC(=O)c1sc2nc3c(cc2c1N)C(=O)CCC3,5

# System: HCT-15
# Assay: Growth inhibition of human HCT-15 cells assessed as cell growth at 0.01 uM incubated for 48 hrs by sulforhodamine B assay relative to control
# Assay type: functional
# Conditions: read-out: Activity
row,SMILES,growth at 0.01 µM [%]
1,CCc1cccc(C)c1NC(=O)c1sc2nc3c(cc2c1N)C(=O)CCC3,93

# System: COLO 205
# Assay: Growth inhibition of human COLO 205 cells assessed as cell growth at 0.1 uM incubated for 48 hrs by sulforhodamine B assay relative to control
# Assay type: functional
# Conditions: read-out: Activity
# In short: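 NCI Developmental Therapeutics Program NCI60 panel. Compounds that were active in the 10 µM one-dose screen went on to dose–response testing. Growth at each concentration is expressed relative to untreated control (100%). GI50 (concentration giving 50% of maximal inhibition of proliferation) and TGI (concentration giving total growth inhibition) were derived from the curves.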
row,SMILES,growth at 0.1 µM [%]
1,CCc1cccc(C)c1NC(=O)c1sc2nc3c(cc2c1N)C(=O)CCC3,102

# System: OVCAR-4
# Assay: Growth inhibition of human OVCAR-4 cells assessed as cell growth at 0.1 uM incubated for 48 hrs by sulforhodamine B assay relative to control
# Assay type: functional
# Conditions: read-out: Activity
row,SMILES,growth at 0.1 µM [%]
1,CCc1cccc(C)c1NC(=O)c1sc2nc3c(cc2c1N)C(=O)CCC3,91

# System: Malme-3M
# Assay: Growth inhibition of human Malme-3M cells assessed as cell growth at 1 uM incubated for 48 hrs by sulforhodamine B assay relative to control
# Assay type: functional
# Conditions: read-out: Activity
row,SMILES,growth at 1 µM [%]
1,CCc1cccc(C)c1NC(=O)c1sc2nc3c(cc2c1N)C(=O)CCC3,31

# System: U-251
# Assay: Growth inhibition of human U-251 cells assessed as cell growth at 0.01 uM incubated for 48 hrs by sulforhodamine B assay relative to control
# Assay type: functional
# Conditions: read-out: Activity
row,SMILES,growth at 0.01 µM [%]
1,CCc1cccc(C)c1NC(=O)c1sc2nc3c(cc2c1N)C(=O)CCC3,94

# System: IGROV-1
# Assay: Growth inhibition of human IGROV-1 cells assessed as cell growth at 0.01 uM incubated for 48 hrs by sulforhodamine B assay relative to control
# Assay type: functional
# Conditions: read-out: Activity
row,SMILES,growth at 0.01 µM [%]
1,CCc1cccc(C)c1NC(=O)c1sc2nc3c(cc2c1N)C(=O)CCC3,101

# System: HCT-15
# Assay: Growth inhibition of human HCT-15 cells assessed as cell growth at 100 uM incubated for 48 hrs by sulforhodamine B assay relative to control
# Assay type: functional
# Conditions: read-out: Activity
row,SMILES,growth at 100 µM [%]
1,CCc1cccc(C)c1NC(=O)c1sc2nc3c(cc2c1N)C(=O)CCC3,7

# System: OVCAR-5
# Assay: Growth inhibition of human OVCAR-5 cells assessed as cell growth at 1 uM incubated for 48 hrs by sulforhodamine B assay relative to control
# Assay type: functional
# Conditions: read-out: Activity
row,SMILES,growth at 1 µM [%]
1,CCc1cccc(C)c1NC(=O)c1sc2nc3c(cc2c1N)C(=O)CCC3,59

# System: MOLT-4
# Assay: Growth inhibition of human MOLT-4 cells assessed as cell growth at 0.1 uM incubated for 48 hrs by sulforhodamine B assay relative to control
# Assay type: functional
# Conditions: read-out: Activity
row,SMILES,growth at 0.1 µM [%]
1,CCc1cccc(C)c1NC(=O)c1sc2nc3c(cc2c1N)C(=O)CCC3,102

# System: SNB-75
# Assay: Growth inhibition of human SNB-75 cells assessed as cell growth at 1 uM incubated for 48 hrs by sulforhodamine B assay relative to control
# Assay type: functional
# Conditions: read-out: Activity
row,SMILES,growth at 1 µM [%]
1,CCc1cccc(C)c1NC(=O)c1sc2nc3c(cc2c1N)C(=O)CCC3,-2

# System: NCI-H322M
# Assay: Growth inhibition of human NCI-H322M cells assessed as cell growth at 0.1 uM incubated for 48 hrs by sulforhodamine B assay relative to control
# Assay type: functional
# Conditions: read-out: Activity
row,SMILES,growth at 0.1 µM [%]
1,CCc1cccc(C)c1NC(=O)c1sc2nc3c(cc2c1N)C(=O)CCC3,91

# System: OVCAR-8
# Assay: Growth inhibition of human OVCAR-8 cells assessed as cell growth at 100 uM incubated for 48 hrs by sulforhodamine B assay relative to control
# Assay type: functional
# Conditions: read-out: Activity
row,SMILES,growth at 100 µM [%]
1,CCc1cccc(C)c1NC(=O)c1sc2nc3c(cc2c1N)C(=O)CCC3,-2

# System: NCI/ADR-RES
# Assay: Growth inhibition of human NCI/ADR-RES cells assessed as cell growth at 0.01 uM incubated for 48 hrs by sulforhodamine B assay relative to control
# Assay type: functional
# Conditions: read-out: Activity
row,SMILES,growth at 0.01 µM [%]
1,CCc1cccc(C)c1NC(=O)c1sc2nc3c(cc2c1N)C(=O)CCC3,100

# System: KM12
# Assay: Growth inhibition of human KM12 cells assessed as cell growth at 100 uM incubated for 48 hrs by sulforhodamine B assay relative to control
# Assay type: functional
# Conditions: read-out: Activity
row,SMILES,growth at 100 µM [%]
1,CCc1cccc(C)c1NC(=O)c1sc2nc3c(cc2c1N)C(=O)CCC3,4

# System: KM12
# Assay: Growth inhibition of human KM12 cells assessed as cell growth at 0.01 uM incubated for 48 hrs by sulforhodamine B assay relative to control
# Assay type: functional
# Conditions: read-out: Activity
row,SMILES,growth at 0.01 µM [%]
1,CCc1cccc(C)c1NC(=O)c1sc2nc3c(cc2c1N)C(=O)CCC3,96

# System: UACC-62
# Assay: Growth inhibition of human UACC-62 cells assessed as cell growth at 0.01 uM incubated for 48 hrs by sulforhodamine B assay relative to control
# Assay type: functional
# Conditions: read-out: Activity
row,SMILES,growth at 0.01 µM [%]
1,CCc1cccc(C)c1NC(=O)c1sc2nc3c(cc2c1N)C(=O)CCC3,96
